Screening results (PubChem)
L major viab – reduces viability of Leishmania major promastigotes | inhibition, % at 10 µM | resazurin fluorescence viability | hit rate 9% among 200,000 | AID 1063; in the data active = inhibition above about 50%;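 also: promastigotes grown with compound for 44 hours at 28 °C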
PMI act satM6P – increases human PMI activity with near-saturating mannose 6-phosphate | coupled PMI enzyme assay, resazurin fluorescence, 20 min; active compounds read high; 1 = untreated enzyme, 0 = substrate-free blank | P34949 | activation factor at 20 µM | AID 1216 | hit rate 0.34% among 190,000;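 active = activation factor of 2 or more at 20 µM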
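Test system: human phosphomannose isomerase with PGI, G6PDH, diaphorase coupling enzymes / Doses: 20 µM compound, 1% DMSO / Times: enzyme reaction with compound 20 min at room temperature / Measured by: Diaphorase-driven resazurin-to-resorufin fluorescence, excitation 544, emission 590 nm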
Rad51 HR inh – blocks human Rad51 in homologous recombination | Q06609 | hRad51 DNA strand exchange, fluorescence dequenching | inhibition, % at 10 µM | hit rate 0.085% among 200,000;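 active = inhibition above 40% at the single screening dose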;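 also: 0% = DMSO control wells and 100% = blanks with heterologous ssDNA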
Target sequence (Q06609 whole entry, looked up): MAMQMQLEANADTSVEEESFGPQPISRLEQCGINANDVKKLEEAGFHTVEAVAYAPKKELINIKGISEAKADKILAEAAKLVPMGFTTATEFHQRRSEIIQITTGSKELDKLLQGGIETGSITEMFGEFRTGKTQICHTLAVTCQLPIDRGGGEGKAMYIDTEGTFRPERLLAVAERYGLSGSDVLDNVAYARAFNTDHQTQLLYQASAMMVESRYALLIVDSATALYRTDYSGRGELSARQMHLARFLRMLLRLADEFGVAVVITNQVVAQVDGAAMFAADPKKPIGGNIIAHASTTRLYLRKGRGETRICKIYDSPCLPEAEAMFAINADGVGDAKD
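Read-out basis: percent inhibition relative to plate controls and blanks / Assay system: human Rad51 nucleoprotein filaments preassembled on unlabelled ssDNA / Timing: filaments 15 min 37 °C, then compound 30 min / Control set: per-plate controls and blanks / Technique: fluorescence dequenching at 485/520 nm / Compound: 10 µM final, single point / Also added: Fluorescein- and BHQ1-tagged 47-mer duplex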
WT yeast gro inh – growth inhibition of WT yeast, mitochondrial fusion screen; mitochondrial fusion phenotypic screen, WT strain; inhibition, % at 10 µM; hit rate 2.1% among 190,000; AID 1362; in the data active = inhibition above about 58%; tested in S. cerevisiae
PMI activator – phosphomannose isomerase (human) activation; purified human PMI, coupled resazurin fluorescence, 20 min; active compounds read high; 1 = vehicle control, 0 substrate-free wells; activation factor at 20 µM; hit rate 0.005% among 190,000; AID 1214; P34949;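 active = activation factor of 2 or more at 20 µM, relative to plate controls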
Calpain2 inh – blocks pig calpain II enzyme activity; purified calpain II, fluorogenic peptide substrate, 30 min; inhibition, % at 16 µM; hit rate 0.37% among 220,000;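 active = inhibition above about 50%, limit read from the data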
Lmaj promast 1uM – blocks Leishmania major promastigote growth at 1 uM, repeat screen; shares compounds with L major viab; hit rate 13% among 1,100; L. major promastigote growth, resazurin fluorescence, 48 h; inhibition, % at 1 µM;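 active = inhibition above about 50% in both repeat tests, limit read from the data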
Numbers without * were called inactive; x = no result given. This is a sample that favours compounds with a hit; in the whole collection about 9.8% have one here.

SMILES	L major viab	PMI act satM6P	Rad51 HR inh	WT yeast gro inh	PMI activator	Calpain2 inh	Lmaj promast 1uM
CCCCCCCCn1cnc2c(N)c(C)c(C)cc21	91*	0.8	8	59*	0.6	12	-4
CCOc1ccccc1CNCc1ccc(F)cc1	54*	0.9	-11	4	1	9	-8
COc1cccc(OC)c1OCCCN1CCOCC1	2	1	1	21	0.9	16	x
COc1ccc(N2CCN(C(=O)CCN3C(=S)NC(C)(C)CC3C)CC2)cc1 (stereo not drawn)	4	0.9	4	7	0.9	-10	x
CC(=O)Nc1ccccc1-c1nc2ccccc2nc1OCC(=O)c1ccc2ccccc2c1	-2	1	3	29	1	-19	x
CC1(C)Cc2ccccc2-c2nnc(-c3ccc4ccccc4n3)n21	62*	1.1	-8	5	1.1	12	57*
C/C(=N\OCC(=O)NCC(F)(F)F)c1cc2ccccc2o1	56*	1	10	-3	1	9	-2
CCOC(=O)c1cc(NC(=O)c2ccco2)ccc1N1CCOCC1	0	1	2	-8	0.9	-5	x
CC(C)(C)C1CCc2sc(-c3nnc(CCl)o3)cc2C1 (stereo not drawn)	91*	0.9	-1	68*	1	22	-2
CCNC(=O)OCCC12CC3CC(CC(C3)C1)C2	86*	1	6	-1	1	28	-11
Cc1occc1C(=O)NNC(=O)C1CCCCC1	72*	0.9	-5	2	0.8	17	-15
CC(C)(C)NC(=O)NC(=O)CN1CCc2ccccc21	12	1.3	8	14	1.6	23	x
Cc1ccc(-n2nnnc2C(Cl)c2nnnn2-c2ccc(C)cc2)cc1	99*	1	0	74*	1	18	32
CSc1nnc(-c2cc(-c3ccc(C)cc3)nc3ccccc23)o1	64*	1.2	0	1	1.2	-26	-9
O=C(/C=C/c1ccccc1Cl)N(Cc1ccccc1)C1CCS(=O)(=O)C1 (stereo not drawn)	0	0.9	-3	-13	0.8	4	x
Cc1cc([N+](=O)[O-])nn1CCCC(=O)Nc1sc2c(c1C(N)=O)CCCC2	6	0.8	x	3	0.5	-3	x
CC(C)CNC(=O)C1CCCN(C(=O)NCc2ccccc2)C1 (stereo not drawn)	0	1	5	-1	1	0	x
CCCn1c(N)c(CC)c(=O)[nH]c1=O	-5	1	9	-4	1.2	-29	x
CCOC(=O)C1(N(CC)CC)Sc2cc(C)ccc2NC1=O (stereo not drawn)	94*	0.8	x	10	0.8	20	-1
COc1ccc(/C=C/C(=O)Nc2cc(S(=O)(=O)N3CCOCC3)ccc2N2CCCC2)cc1OC	19	1	0	-7	1	-39	x
Cc1cc2nc(-c3ccc(SCC(=O)Nc4nccs4)nc3)[nH]c2cc1C	0	1	-5	-23	0.9	-75	x
Cc1ccc(S(=O)(=O)C(c2ccccc2)c2c(C)noc2C)cc1 (stereo not drawn)	61*	1	10	13	1	30	-6
CN1CCN(S(=O)(=O)c2cnccc2N2CCN(c3cccc(Cl)c3)CC2)CC1	32	1	11	16	1	-34	x
CCn1cc(C(=O)NCCCOC)c(=O)c2cc(S(=O)(=O)N(C)C)ccc21	-4	0.9	-7	1	1	11	x
O=C(CSc1nccn1-c1ncc(C(F)(F)F)cc1Cl)c1ccc(Cl)cc1	2	1.1	-7	-2	1	-9	x
Cc1[nH]c2ccccc2c1/C=C/c1cc[n+](C)cc1	65*	1	x	58	0.7	-19	-11
O=P(CCCCCCCCCP(=O)(c1ccccc1)c1ccccc1)(c1ccccc1)c1ccccc1	93*	1	0	16	1	57*	-5
Cc1cccc(COCC(CC(C)C)N2CCN(C(=O)c3ccc(C(C)(C)C)cc3)CCC2=O)c1 (stereo not drawn)	58*	1.1	3	84*	1.1	19	-8
O=C(CSc1c2c(nc3cc(Cl)ccc13)CCCC2)NCCN1CCOCC1	59*	1	15	-4	1	-22	x
COc1ccccc1C1CC(c2c(-c3ccccc3)c3cc(Cl)ccc3[nH]c2=O)=NN1S(C)(=O)=O (stereo not drawn)	65*	0.8	-5	-17	0.8	-72	0
